The test system of data set [1] is U-251. Nature of the data set: Effect on DR4 expression in human U251MG cells upto 25 uM after 24 hrs by Western blot analysis. The class given is functional, cell-based. The method, boiled down: (§1)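 Cells exposed to a range of morusin concentrations for 24 h. Cell extracts immunoblotted for DR4, DR5, DcR1 and DcR2, with β-actin as internal control and HRP-conjugated secondary antibodies (1:5000).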

The test system of data set [2] is U-251. The data set is described as follows: Effect on DcR2 expression in human U251MG cells upto 25 uM after 24 hrs by Western blot analysis. It counts as functional, cell-based. The method, boiled down: as §1
Data set [3] has as its system U-87 MG. The data set is described as follows: Effect on cIAP1 expression in human U87MG cells at 12 to 25 uM after 24 hrs by Western blot analysis. The class given is functional, cell-based. The note with it: U-87MG ATCC. The method, boiled down: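 U87MG and U373MG exposed to a range of morusin concentrations for 24 h. Whole-cell extracts immunoblotted for cIAP1, with β-actin as internal control.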

The test system of data set [4] is T98G. Nature of the data set: Cytotoxicity against human T98G cells assessed as reduction in cell viability after 24 hrs by MTT assay. It counts as functional, cell-based. The method, boiled down: (§2)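 Seeded 3–5 × 10^3 cells/well, treated the next day with a range of morusin (DMSO stock) for 24 h, 37 °C, 5% CO2. Then fresh medium with 1 mg/mL MTT for 2 h at 37 °C, lysis buffer overnight at 37 °C, OD 570 nm. Mean ± SD from at least three independent experiments in triplicate.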

For data set [5], the system named is U-87 MG. Nature of the data set: Effect on cIAP1 expression in human U87MG cells at 25uM after 3 to 18 hrs by Western blot analysis. It counts as functional, cell-based. As to conditions: U-87MG ATCC. The method, boiled down: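 Time course: U87MG and U373MG cells held at 25 μM morusin for the times indicated. Extracts immunoblotted (cIAP1 or DR5), with β-actin as loading control.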

The test system of data set [6] is U-87 MG. The data set is described as follows: Effect on DR4 expression in human U87MG cells upto 25 uM after 24 hrs by Western blot analysis. It counts as functional, cell-based. As to conditions: U-87MG ATCC. The method in brief:
as §1

In data set [7] the test system is U373 MG. The data set is described as follows: Effect on DR4 expression in human U373MG cells upto 25 uM after 24 hrs by Western blot analysis. The class given is functional, cell-based. The note with it: U-373MG ATCC. The method in brief:
as §1

A short description of data set [8]: Cytotoxicity against human U87MG cells assessed as cell death after 24 hrs by MTT assay in presence of TRAIL. It counts as functional, U-87MG ATCC. The method in brief:
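U87MG cells (MEM, 10% FBS) were seeded at (3−5) × 10^3 cells/well and treated 1 day later with TRAIL at 100 ng/mL plus graded test compound for 24 h. Fresh medium with 1 mg/mL MTT was added for 2 h at 37 °C, then lysis buffer overnight at 37 °C, and OD was read at 570 nm. Data are mean ± SD from ≥3 independent experiments in triplicate.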

The nature of data set [9]: Reduction of EGFR expression in human U251MG cells at 25 uM after 24 hrs by Western blot analysis. It counts as functional, cell-based. The note with it: U-251. The method in brief: (§3)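 LN18, U87MG, T98G, U251MG and U373MG glioblastoma cells were exposed to morusin for 24 h. Cells were maintained in DMEM, MEM or RPMI with 10% FBS at 37 °C and 5% CO2. Whole-cell lysates were Western blotted for receptor proteins, with β-actin as internal control.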

The nature of data set [10]: Reduction of EGFR expression in human LN18 cells at 25 uM after 24 hrs by Western blot analysis. As to conditions: LN-18. It counts as functional, cell-based. The method in brief:
as §3

Data set [11] can be described thus: Reduction of XIAP mRNA expression in human U87MG cells after 24 hrs by RT-qPCR analysis. The note with it: U-87MG ATCC. It counts as functional, cell-based. The method in brief:
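U87MG cells were treated with graded morusin for 24 h. Total RNA was extracted with TRI Reagent, and 1 μg was reverse transcribed. XIAP and survivin mRNA were quantified by RT-qPCR, normalized to GAPDH. Results are mean ± SD from at least three independent experiments; unpaired t-test.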

Data set [12] relates to T98G. The data set is described as follows: Induction of apoptosis in human T98G cells assessed as increase in cleaved caspase 3 levels at 2.5 uM after 24 hrs by Western blot analysis in presence of TRAIL. It counts as functional, cell-based. The method in brief:
(§4)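 U87MG and T98G given TRAIL 25 ng/mL plus morusin 2.5 μM together for 24 h; single-agent arms used TRAIL 50 ng/mL or morusin 5 μM. Lysates immunoblotted for cleaved caspase 3, 8, 9 and cleaved PARP, with β-actin as internal control.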

The target in data set [13] is Signal transducer and activator of transcription 3 (Homo sapiens) (UniProt P40763). Nature of the data set: Inhibition of STAT3 phosphorylation in human U373MG cells measured up to 25 uM after 24 hrs by Western blot analysis. The class given is cell-based. The note with it: U-373MG ATCC. The method in brief:
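Cells grown in MEM (U87MG) or RPMI (U373MG) with 10% FBS, 5% CO2, 37 °C. Treated for 24 h with the indicated concentrations of morusin (DMSO stock). Whole-cell lysates immunoblotted for phosphorylated and total proteins, with β-actin as internal control.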

The test system of data set [14] is U-251. The data set is described as follows: Induction of DR4 expression in human U251MG cells at 25 uM after 24 hrs by FITC-conjugated flow cytometric analysis. It counts as functional, cell-based. The method, boiled down:
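Cells given 25 μM morusin for 24 h, then stained on ice for 30 min with 0.5 μg/mL FITC-conjugated anti-DR4, anti-DR5 or isotype IgG in FACS buffer. Surface expression read by flow cytometry.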

In data set [15] the test system is LN-18. The data set is described as follows: Effect on DcR2 expression in human LN18 cells upto 25 uM after 24 hrs by Western blot analysis. The class given is functional, cell-based. The method in brief:
as §1

The test system of data set [16] is U-87 MG. Nature of the data set: Effect on DcR1 expression in human U87MG cells upto 25 uM after 24 hrs by Western blot analysis. As to conditions: U-87MG ATCC. It counts as functional, cell-based. The method, boiled down: as §1
In data set [17] the test system is U373 MG. Nature of the data set: Effect on DcR2 expression in human U373MG cells upto 25 uM after 24 hrs by Western blot analysis. The class given is functional, cell-based. The note with it: U-373MG ATCC. The method, boiled down:
as §1

Data set [18] is described as follows: Cytotoxicity against human U251MG cells assessed as reduction in cell viability after 24 hrs by MTT assay. The class given is functional, cell-based. The note with it: U-251, 24 h. The method, boiled down: as §2
A short description of data set [19]: Reduction of XIAP mRNA expression in human U87MG cells at 25 uM by RT-qPCR analysis. The class given is functional, cell-based. As to conditions: U-87MG ATCC, TDE = time-dependent effect. The method, boiled down:
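U87MG cells were exposed to 25 μM morusin over a time course. Total RNA (1 μg) was reverse transcribed, and XIAP and survivin transcripts were measured by RT-qPCR against GAPDH. Results are mean ± SD from at least three independent experiments.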

A short description of data set [20]: Stability in human U87MG cells assessed as compound remaining at 10 uM after 24 hrs. It counts as ADME, cell-based, U-87MG ATCC. As to conditions: read-out: Stability.
Data set [21] concerns T98G. Nature of the data set: Induction of apoptosis in human T98G cells assessed as increase in cleaved PARP levels at 2.5 uM after 24 hrs by Western blot analysis in presence of TRAIL. The class given is functional, cell-based. The method in brief:
as §4

Data set [22] relates to T98G. The data set is described as follows: Reduction of EGFR expression in human T98G cells at 25 uM after 24 hrs by Western blot analysis. The class given is functional, cell-based. The method in brief:
as §3

The nature of data set [23]: Cytotoxicity against human U87MG cells assessed as reduction in cell viability measured up to 20 uM after 24 hrs by MTT assay in presence of TRAIL. The class given is functional, U-87MG ATCC. The method, boiled down:
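MTT viability. 3–5 × 10^3 cells/well, treated the next day with TRAIL 100 ng/mL plus increasing morusin concentrations for 24 h. 1 mg/mL MTT for 2 h at 37 °C, lysis overnight, OD 570 nm. Living-cell fractions were used for combination index analysis. Mean ± SD, at least three independent experiments.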

For data set [24], the system named is LN-18. The data set is described as follows: Induction of DR5 expression in human LN18 cells after 24 hrs by Western blot analysis. It counts as functional, cell-based. The method, boiled down:
as §1

The source made the active and inactive calls. The rule behind the calls is not given here. Where only a bound is given, the exact number is not on record here.

Sequence of Signal transducer and activator of transcription 3 (Homo sapiens) (P40763 whole entry): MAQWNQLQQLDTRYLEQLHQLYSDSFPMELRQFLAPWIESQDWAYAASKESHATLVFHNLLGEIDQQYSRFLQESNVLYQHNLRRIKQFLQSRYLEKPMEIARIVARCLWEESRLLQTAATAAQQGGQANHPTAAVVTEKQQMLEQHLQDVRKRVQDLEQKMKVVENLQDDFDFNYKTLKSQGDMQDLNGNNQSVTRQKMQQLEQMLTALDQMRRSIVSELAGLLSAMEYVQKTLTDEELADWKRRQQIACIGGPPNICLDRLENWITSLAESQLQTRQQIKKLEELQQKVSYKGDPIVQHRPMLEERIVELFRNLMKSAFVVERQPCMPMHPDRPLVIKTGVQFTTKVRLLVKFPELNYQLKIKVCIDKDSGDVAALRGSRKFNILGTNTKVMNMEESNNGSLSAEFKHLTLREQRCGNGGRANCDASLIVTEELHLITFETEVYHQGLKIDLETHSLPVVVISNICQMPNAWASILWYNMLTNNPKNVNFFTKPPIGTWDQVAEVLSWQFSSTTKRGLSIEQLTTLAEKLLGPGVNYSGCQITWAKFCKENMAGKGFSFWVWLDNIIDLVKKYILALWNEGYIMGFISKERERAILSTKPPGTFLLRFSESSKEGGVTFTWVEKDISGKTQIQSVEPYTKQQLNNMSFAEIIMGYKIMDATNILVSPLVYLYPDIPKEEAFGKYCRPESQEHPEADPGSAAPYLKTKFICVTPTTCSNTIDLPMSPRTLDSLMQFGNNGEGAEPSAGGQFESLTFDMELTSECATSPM

Consider `CC(C)=CCc1c(-c2ccc(O)cc2O)oc2c3c(cc(O)c2c1=O)OC(C)(C)C=C3` [MORUSIN], for which the result in the data set on U-251 [1], with U-251 [2], in the data set on U-87 MG [3], with U-87 MG [5], in the data set on U-87 MG [6] and with U373 MG [7] was inactive. In addition, the outcome in the data set with U-251 [14], in the data set on LN-18 [15], in the data set with U-87 MG [16] and in the data set with U373 MG [17] was inactive. Also, the IC50 (in the data set with T98G [4]; in data set [18]) was 24 µM in each case. The Activity in [8] was 29%; in data set [11] it was “Dose-dependent effect”; in data set [19], “tde”; in the data set on LN-18 [24], “Dose-dependent effect”. Besides, the outcome (in data set [9]; in data set [10]; in the data set on T98G [12]; with T98G [21]; in the data set with T98G [22]) was Active. Also, in data set [13], the inhibition entry is “Active”. The remaining at 24 h, 10 µM in data set [20] was more than 94%. In data set [23], the CI is less than 0.8.

Values taken from ChEMBL document CHEMBL3797089, “Morusin Induces TRAIL Sensitization by Regulating EGFR and DR5 in Human Glioblastoma Cells” (J Nat Prod, 2016).
